# Screening results (PubChem)
# Sampled rows, rich in hits. Any-hit rate of the full collection: about 2.6%.
# ARFGAP1 inhibitor: inhibitors of rat ARFGAP1. AID 651572. 0.26% of 360,000 active. inhibition, % at 16.5 µM. Arfgap1-stimulated ARF1 GTP hydrolysis, GDP FP detection;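 active = inhibition above a per-plate limit, mean inhibition of low control wells plus 3 SD, cut at about 25% in these data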;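 also: 0% = DMSO wells with enzyme and 100% = wells lacking Arfgap1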
# Target sequence (Q62848 1-136 limits assumed): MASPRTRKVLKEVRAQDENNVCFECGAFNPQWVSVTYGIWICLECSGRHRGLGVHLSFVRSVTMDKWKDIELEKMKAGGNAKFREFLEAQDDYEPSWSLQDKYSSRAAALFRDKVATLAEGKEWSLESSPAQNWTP
#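 System: truncated rat Arfgap1 GAP domain / Benchmarks: high control wells lacking Arfgap1, low control full reaction with DMSO / Times: compound-enzyme preincubation 20 min, reaction 120 min, detection 60 min, 25 °C / Repeats: one replicate per compound / Also added: human ARF1(Δ1-17)-GTP substrate / Measured by: Tracer-displacement fluorescence polarization with EDTA stop, 620/688 nm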
# ASAP1 inh: inhibitors of human ASAP1 ArfGAP activity; ASAP1-stimulated ARF1 GTP hydrolysis, GDP FP detection; AID 624377; 0.19% of 360,000 active; inhibition, % at 16.5 µM; in the data active = inhibition above about 25%;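 also: 0% = vehicle with enzyme and substrate and 100% = no enzyme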
# Target sequence (Q9ULH1 325-724 limits assumed): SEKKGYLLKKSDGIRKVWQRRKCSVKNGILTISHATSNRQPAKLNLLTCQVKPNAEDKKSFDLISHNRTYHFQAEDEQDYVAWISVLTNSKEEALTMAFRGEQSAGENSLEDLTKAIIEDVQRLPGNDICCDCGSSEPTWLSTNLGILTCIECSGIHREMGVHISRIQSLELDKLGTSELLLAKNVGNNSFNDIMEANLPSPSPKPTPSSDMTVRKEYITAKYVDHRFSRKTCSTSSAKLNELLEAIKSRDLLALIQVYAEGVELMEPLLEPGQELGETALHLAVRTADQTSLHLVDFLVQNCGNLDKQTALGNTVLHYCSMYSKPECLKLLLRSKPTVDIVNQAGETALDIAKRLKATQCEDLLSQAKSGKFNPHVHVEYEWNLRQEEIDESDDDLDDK
# Calb FLC: C. albicans growth modulation with fluconazole; 0.57% of 300,000 active; growth inhibition, % (concentration not given with the values); C. albicans CaCi-2 + fluconazole, Alamar Blue growth, 48 h;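 active = growth inhibition above about 58% in most replicates, limit read from the data, passing the limit was not always enough; inconclusive = exactly half the replicates above a set limit; inactive = most replicates below a set limit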;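 also: all wells also contain fluconazole at 8 µg/ml as a sub-toxic cotreatment; 0% = median of DMSO wells and 100% = median of geldanamycin control wells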
# IMP-1 inh-1: inhibitors of Pseudomonas aeruginosa IMP-1 metallo-beta-lactamase | 0.45% of 290,000 active | purified IMP-1, nitrocefin hydrolysis, epi-absorbance fluorescence | inhibition, % at 5.6 µM | AID 1556;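 active = inhibition above the mean plus 3 SD of all compounds in the same screening run, cut at about 4.5% in these data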;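 also: 0% = IMP-1 with DMSO and 100% = DMSO wells lacking enzyme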
#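 System – purified recombinant IMP-1 beta-lactamase · Input – IMP-1 dispensed at 0.2 nM · Timing – 15 min preincubation plus 25 min reaction at 25 °C · Signal – Epi-absorbance fluorescence, 480 nm excitation, 530 nm emission · Measure – percent IMP-1 inhibition derived from blank-referenced optical density · Controls – Enzyme-plus-DMSO low control, enzyme-free DMSO high control · Replication – singlicate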
# VIM-2 inh: blocks Pseudomonas aeruginosa VIM-2 metallo-beta-lactamase. purified VIM-2, nitrocefin hydrolysis, epi-absorbance fluorescence. inhibition, % at 5.6 µM. 0.89% of 290,000 active. AID 1527;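 active = inhibition above the mean of all tested compounds plus 3 SD, cutoff set per screening run, cut at about 7.5% in these data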;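 also: red hydrolysis product quenches plate fluorescence so inhibitors raise well fluorescence; 0% = enzyme with DMSO and 100% = DMSO without enzyme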
# PHOSPHO1 inh: PHOSPHO1 (human) inhibition; Q8TCT1; recombinant PHOSPHO1, absorbance phosphatase assay; inhibition, % at 13.3 µM; 1.1% of 290,000 active; AID 1565; in the data active = inhibition above about 60%
# IMP-1 inh-2: IMP-1 inhibition, counter-screen for VIM-2 inhibitors. shares compounds with VIM-2 inh. purified IMP-1, nitrocefin hydrolysis, epi-absorbance fluorescence. inhibition, % at 5.6 µM. 1,300 tested, under 10 active. AID 1856; call rule not given here;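 also: 0% = enzyme with vehicle and 100% = vehicle without enzyme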
# VIM-2 FRET inh: VIM-2 FRET inhibition, artifact counter-screen; inhibition, % at 5.6 µM; shares compounds with VIM-2 inh; 23% of 1,300 active; purified VIM-2, CCF2 FRET substrate hydrolysis;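 active = inhibition above the mean of all tested compounds plus 3 SD, cut at about 19% in these data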;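 also: 0% = VIM-2 plus DMSO and 100% = no enzyme wells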
# TEM-1 counter: selectivity counter-screen for VIM-2 inhibitors: E. coli TEM-1 inhibitors; inhibition, % at 5.6 µM; 3% of 1,300 active; Purified TEM-1, nitrocefin hydrolysis, epi-absorbance fluorescence; AID 1866; shares compounds with VIM-2 inh;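 active = inhibition above that campaign's mean inhibition plus 3 SD, cut at about 0.46% in these data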;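 also: 0% = TEM-1 with DMSO and 100% = TEM-1 with 100 µM potassium clavulanate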
# VIM-2 confirm 2: confirmation of P. aeruginosa VIM-2 metallo-beta-lactamase inhibitors; purified VIM-2, nitrocefin hydrolysis, epi-absorbance; shares compounds with VIM-2 inh; AID 2187; 96% of 1,300 active; inhibition, % at 5.6 µM;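 active = inhibition of the VIM-2 beta-lactamase enzyme above about 11% from the earlier first-round screen, limit read from the data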;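 also: 0% = VIM-2 with DMSO and 100% = buffer wells without enzyme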
# The depositor's hits bear a star; ? = inconclusive; . = no result shown.
SMILES,ARFGAP1 inhibitor,ASAP1 inh,Calb FLC,IMP-1 inh-1,VIM-2 inh,PHOSPHO1 inh,IMP-1 inh-2,VIM-2 FRET inh,TEM-1 counter,VIM-2 confirm 2
COc1cc(/C=N/NC(=O)c2cccnc2)ccc1OS(=O)(=O)c1ccc(C)cc1,11,-8,-16,0,0,-5,.,.,.,.
CCOc1cccc(C(=O)NC(=S)Nc2ccc(N3CCN(CC)CC3)cc2)c1,4,1,-12,-1,45*,44,-4,-4,-8,77*
O=C(NC1CCCC1)N[C@@H]1CC[C@@H](CC(=O)N2CCOCC2)O[C@@H]1CO,-3,-14,.,.,.,.,.,.,.,.
O=C1c2cccc3cccc(c23)C(=O)N1c1nncs1,-2,9,-1,0,13*,-26,-3,4,-3,24*
COCCn1c(N)c(Sc2ccccc2)c(=O)[nH]c1=O,1,3,1,-4,1,11,.,.,.,.
O=C(N/C(=C/c1ccc(Cl)cc1)C(=O)N1CCOCC1)c1ccccc1,13,-10,-1,-1,0,29,.,.,.,.
O=C(CN1c2cccc3cccc(c23)S1(=O)=O)NCc1ccccc1Cl,9,-3,.,.,.,.,.,.,.,.
CC(C)C/C=C1\CCc2c([nH]c3ccccc23)C1=O,4,-15,0,-2,-2,28,.,.,.,.
Cc1sc2c(=O)n3c(nc2c1C(=O)NCCCN1CCOCC1)CCCCC3,-3,-4,2,-3,18*,7,-2,0,-6,36*
COCCCNC(=O)c1cc2c(=O)n3cccc(C)c3nc2s1,0,6,1,-4,18*,23,-2,-5,-2,23*
C[C@@H]1CN([C@@H](C)CO)C(=O)CCCn2nncc2CO[C@H]1CN(C)CC1CC1,2,8,.,.,.,.,.,.,.,.
O=C(N/N=C/c1ccc(-n2ccnc2)cc1)c1cccs1,-4,-3,1,0,77*,29,-3,-11,-6,84*
COc1cc(Cl)ccc1OC1(C)CCN(Cc2cccn2-c2nccs2)C1 (configuration not stated),-19,-10,.,.,.,.,.,.,.,.
Cc1csc2c(C#N)c(=O)c3c(n12)CCC3,4,15,-5,-1,14*,-23,-4,-6,-9,22*
CSc1nc2sc3c(c2c(=S)[nH]1)CC(C)(C)OC3,-11,-6,-9,-2,15*,14,-3,21*,-7,19*
COc1ccc(C(NC(=O)C2CCN(C/C=C/c3ccc(OC(C)=O)c(OC)c3)CC2)c2ccccn2)cc1 (configuration not stated),6,0,.,.,.,.,.,.,.,.
NNC(=O)c1ccc(CSc2nc3ccccc3[nH]2)cc1,-12,2,-1,-2,0,57,.,.,.,.
COc1ccc(-c2nnc3c4ccccc4c(C)nn23)cc1S(=O)(=O)N1CCN(CCO)CC1,0,0,2,-6,27*,22,-3,11,-9,40*
O=C(O)c1cccc(NC(=O)c2ccccc2NC(=O)c2cccc([N+](=O)[O-])c2)c1,0,2,-17,1,1,29,.,.,.,.
CN1CCN(CC(=O)Nc2cc(N(C)C)nc3ccccc23)CC1,2,0,13,-3,19*,29,-3,-2,-2,38*
Cc1c(C)c2ccc(OC(C)C(=O)NCCCn3ccnc3)c(C)c2oc1=O (configuration not stated),-3,-11,1,0,45*,31,-2,-4,-11,54*
